Reference: ChEMBL document CHEMBL1148391, “Discovery of 4-substituted pyrrolidone butanamides as new agents with significant antiepileptic activity” (J Med Chem, 2004)

What was measured:
Mus musculus [1] = assay: In vivo dose required to protect 50% audiogenic seizure prone mice against clonic convulsions; type: functional
Method in brief: (§1)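 Genetically sound-sensitive DBA-derived mice, male or female, 14–28 g, N = 10 per group. Compound given ip 60 min before stimulus at log-spaced doses, generally 1.0 × 10^-5 to 1.0 × 10^-3 mol/kg, with a vehicle control group. After 30 s orientation, a 90 dB, 10–20 kHz tone was given for 30 s. Clonic convulsions were scored. ED50 with 95% confidence limits came from probit analysis.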

[2] = target: Synaptic vesicle glycoprotein 2A (Rattus norvegicus) (UniProt Q02563); assay: In vitro inhibitory activity against [3H](2S)-2-[4-(3-azidophenyl)-2-oxopyrrolidin-1-yl]butanamide binding to levetiracetam binding site; parameters: concentration or dose not given beside the values; details: concentration not given here
Synaptic vesicle glycoprotein 2A (Rattus norvegicus), sequence (Q02563 whole entry): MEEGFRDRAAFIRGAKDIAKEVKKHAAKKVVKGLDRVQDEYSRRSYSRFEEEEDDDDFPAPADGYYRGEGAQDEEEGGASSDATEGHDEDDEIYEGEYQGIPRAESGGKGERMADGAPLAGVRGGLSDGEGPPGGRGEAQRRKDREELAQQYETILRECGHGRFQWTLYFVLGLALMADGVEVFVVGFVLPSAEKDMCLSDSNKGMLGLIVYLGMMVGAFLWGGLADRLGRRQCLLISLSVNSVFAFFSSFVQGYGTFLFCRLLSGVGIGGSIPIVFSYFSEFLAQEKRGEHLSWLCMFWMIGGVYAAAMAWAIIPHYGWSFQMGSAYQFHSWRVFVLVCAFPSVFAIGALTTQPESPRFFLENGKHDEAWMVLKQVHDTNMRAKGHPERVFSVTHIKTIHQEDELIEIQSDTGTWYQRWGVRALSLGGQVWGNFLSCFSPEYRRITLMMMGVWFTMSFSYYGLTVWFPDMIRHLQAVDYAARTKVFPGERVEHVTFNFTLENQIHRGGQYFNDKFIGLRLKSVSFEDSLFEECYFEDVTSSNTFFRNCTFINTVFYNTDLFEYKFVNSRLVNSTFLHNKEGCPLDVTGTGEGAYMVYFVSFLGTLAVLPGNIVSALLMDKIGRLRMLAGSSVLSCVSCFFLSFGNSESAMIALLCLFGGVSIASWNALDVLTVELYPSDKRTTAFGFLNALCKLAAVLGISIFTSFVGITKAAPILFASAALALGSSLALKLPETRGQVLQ
Method in brief: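 Rat cerebral cortex membranes (male Sprague-Dawley, 200–250 g), homogenised in Tris-HCl/sucrose at 4 °C, washed, preincubated 15 min at 37 °C. Binding: 4 °C for 120 min in 50 mmol/L Tris-HCl pH 7.4 with 2 mmol/L MgCl2, 1–2 × 10^-9 mol/L tritiated azidophenyl radioligand, rising test concentrations. Nonspecific binding with 10^-3 mol/L levetiracetam. Rapid filtration, scintillation counting. pIC50 is the mean of two independent determinations.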

[3] = Oral bioavailability at 1 mg/kg was determined in rat; type: ADME, organism-based; details: in vivo, read-out: Bioavailabiility
[4] = Half life at 1 mg/kg was determined in rat; type: ADME, organism-based; parameters: dose 1 mg/kg; details: in vivo
[5] = Total clearance at 1 mg/kg was determined in rat; type: ADME, organism-based; parameters: dose 1 mg/kg; details: in vivo
[6] = Maximum time to achieve peak plasma concentration was determined in rat at 1 mg/kg; type: ADME, organism-based; parameters: dose 1 mg/kg
Mus musculus [7] = assay: In vivo dose required to protect 50% audiogenic seizure prone mice against clonic convulsions; value ranges from 59 to 281; type: functional; method in brief: as §1
[8] = Oral bioavailability at 10 mg/kg was determined in rat; type: ADME, organism-based; details: in vivo, read-out: Bioavailabiility
[9] = Maximum time to achieve peak plasma concentration was determined in rat at 10 mg/kg; type: ADME, organism-based; parameters: dose 10 mg/kg
[10] = Total clearance at 10 mg/kg was determined in rat; type: ADME, organism-based; parameters: dose 10 mg/kg; details: in vivo
[11] = Half life at 10 mg/kg was determined in rat; type: ADME, organism-based; parameters: dose 10 mg/kg; details: in vivo
Mus musculus [12] = assay: In vivo dose required to protect 50% audiogenic seizure prone mice against clonic convulsions; value ranges from 102 to 715; type: functional; method in brief: as §1
Mus musculus [13] = assay: In vivo dose required to protect 50% audiogenic seizure prone mice against clonic convulsions; value ranges from 143 to 283; type: functional; method in brief: as §1

| Structure (SMILES) | ED50 (Mus musculus [1]) [µmol/kg] | inhibition [2] [%] | also measured |
| --- | --- | --- | --- |
| CCCC1(C)CC(=O)N([C@@H](CC)C(N)=O)C1 (some centres undefined) | 400 | – | – |
| CC[C@@H](C(N)=O)N1C[C@H](C)CC1=O | 110 | – | – |
| CC[C@@H](C(N)=O)N1C[C@H](CF)CC1=O | 370 | – | – |
| CCC(C(N)=O)N1CC(C(F)(F)F)CC1=O (centres undefined) | 1000 | < 20 | – |
| CC[C@@H](C(N)=O)N1C[C@H](CI)CC1=O | 13 | – | bioavailability [3]: 100%; half-life [4]: 2 h; clearance [5]: 4.8 mL/min/kg; Tmax [6]: 0.8 h |
| CC[C@@H](C(=N)N)N1CCCC1=O | 1000 | – | – |
| CC[C@@H](C(N)=O)N1C[C@H](CO[N+](=O)[O-])CC1=O | 25 | – | – |
| CC(C)C(C(N)=O)N1CCCC1=O (centres undefined) | 890 | – | – |
| CC[C@@H](C(=O)NN)N1CCCC1=O | 1000 | – | – |
| CCC(C(N)=O)N1CC(COC)CC1=O (centres undefined) | 400 | – | – |
| CCC[C@H]1CC(=O)N([C@@H](CC)C(N)=O)C1 | 44 | – | – |
| CCC(C(N)=O)N1CC(C(C)C)CC1=O (centres undefined) | 360 | – | – |
| CC[C@@H](C(N)=O)N(C)C(C)=O | 1800 | – | – |
| CC[C@@H](C(N)=O)N1C(=O)CCC1C (some centres undefined) | 1000 | – | – |
| CC[C@@H](C(N)=O)N1CC(CC(C)(C)C)CC1=O (some centres undefined) | 1000 | – | – |
| CCC(C(N)=O)N1CC(O)CC1=O (centres undefined) | 1000 | < 20 | – |
| CC[C@@H](C(=O)O)N1CCCC1=O | 3200 | < 20 | – |
| CCCCC1CC(=O)N(C(CC)C(N)=O)C1 (centres undefined) | 480 | – | – |
| CCC[C@H](C(N)=O)N1CCCC1=O | 1000 | – | – |
| CC[C@@H](C(N)=O)N1C[C@H](C(=O)OC)CC1=O | 1000 | < 20 | – |
| CC[C@H](C(N)=O)N1CCCC1=O [LEVITIRACETAM] | 1000 | – | – |

| Structure (SMILES) | ED50 (Mus musculus [1]) [µmol/kg] | inhibition [2] [%] | also measured |
| --- | --- | --- | --- |
| CC[C@@H](C(=O)NCc1ccccc1)N1CCCC1=O | 560 | < 30 | – |
| CCCCCCCCN(C(=O)Cc1ccc(Cl)cc1)C(CC)C(N)=O (centres undefined) | 1000 | – | – |
| CC[C@@H](C(N)=O)N1CC(NC(=O)OC)CC1=O (some centres undefined) | 540 | – | – |
| CCC[C@@H](C(N)=O)N1CCCC1=O | – | – | ED50 (Mus musculus [7]): 190 µmol/kg |
| CC[C@@H](C(N)=O)N1CCC(CO)C1=O (some centres undefined) | – | < 20 | – |
| NC(=O)CN1CCCC1=O [PIRACETAM] | 10000 | – | – |
| CC[C@@H](C(N)=O)N1CCC(C)(CC)C1=O (some centres undefined) | 1000 | < 20 | – |
| CC[C@@H](C(N)=O)N1C[C@H](CBr)CC1=O | 180 | – | – |
| CC[C@@H](C(=O)Nc1ccccc1)N1CCCC1=O | 560 | < 20 | – |
| CCCCCC1CCC(=O)N1C(CC)C(N)=O (centres undefined) | – | < 20 | – |
| CC[C@@H](C(N)=O)N1C[C@H](CNS(=O)(=O)c2ccccc2)CC1=O | 1000 | < 20 | – |
| NCCCC(C(N)=O)N1CCCC1=O (centres undefined) | – | < 20 | – |
| CC[C@@H](C(N)=O)N1C[C@H](C(=O)O)CC1=O | 1000 | < 20 | – |
| CC[C@@H](C(=N)NO)N1CCCC1=O | 1000 | < 20 | – |
| CC[C@@H](C(=O)NOC)N1CCCC1=O | 1000 | < 20 | – |
| CC[C@@H](C(=N)S)N1CCCC1=O | 1000 | < 20 | – |
| CC[C@@H](C(N)=O)N1C[C@H](CSC)CC1=O | 160 | – | – |
| CCC[C@@H]1CC(=O)N([C@@H](CC)C(N)=O)C1 [BRIVARACETAM] | 14 | – | bioavailability [8]: 100%; Tmax [9]: 0.5 h; clearance [10]: 4.67 mL/min/kg; half-life [11]: 1.7 h |
| CCCC1(CCC)CC(=O)N([C@@H](CC)C(N)=O)C1 | 1000 | < 30 | – |
| CC(C)(C(N)=O)N1CCCC1=O | – | < 20 | – |
| CCOC(=O)[C@H](CC)N1CCCC1=O | – | < 20 | – |

| Structure (SMILES) | ED50 (Mus musculus [1]) [µmol/kg] | inhibition [2] [%] | also measured |
| --- | --- | --- | --- |
| C[C@@H](C(N)=O)N1CCCC1=O | – | – | ED50 (Mus musculus [12]): 504 µmol/kg |
| CC[C@@H](C(N)=O)N1C[C@H](CCl)CC1=O | 25 | – | – |
| CCC1CC(=O)N([C@@H](CC)C(N)=O)C1 (some centres undefined) | 87 | – | – |
| CC[C@@H](C(=O)N(C)OC)N1CCCC1=O | 1000 | < 20 | – |
| CCC(C(N)=O)N1CCC(Cc2ccccc2)C1=O (centres undefined) | 320 | < 20 | – |
| CC[C@@H](C(N)=O)N1CC(N)CC1=O (some centres undefined) | – | < 20 | – |
| CC[C@@H](C(N)=O)N1C[C@H](CN2CCCC2)CC1=O | 320 | < 20 | – |
| CC[C@@H](C(N)=O)N1C[C@H](CN=[N+]=[N-])CC1=O | 3.6 | – | – |
| CC[C@@H](C(=O)NO)N1CCCC1=O | 1000 | – | – |
| CC[C@@H](C(N)=O)N1CC(CC2CC2)CC1=O (some centres undefined) | 33 | – | – |
| CCCCCCN(CCCCCC)C(=O)[C@H](CC)N1CCCC1=O | 560 | < 20 | – |
| CCC(C(N)=O)N1CC(Cc2ccccc2)CC1=O (centres undefined) | 1000 | – | – |
| CC[C@@H](C(N)=O)N1C[C@H](C(N)=O)CC1=O | 1000 | < 20 | – |
| CCC(C(N)=O)N1C(=O)CCC1(C)C (single isomer, unassigned) | 1000 | – | – |
| CC[C@@H](C(=O)N(C)O)N1CCCC1=O | 1000 | – | – |
| CC[C@@H](C(N)=O)N1CCCC1=O [LEVETIRACETAM] | – | – | ED50 (Mus musculus [13]): 180 µmol/kg |
| CCC(C(N)=O)N1C[C@H](CO)CC1=O (some centres undefined) | – | < 20 | – |
| CC(C)(C)[C@@H](C(N)=O)N1CCCC1=O | – | < 20 | – |
| CC[C@@H](C(=O)NC)N1CCCC1=O | 1800 | – | – |
| CCCN(C(C)=O)C(CC)C(N)=O (centres undefined) | – | < 20 | – |
| CC[C@@H](C(N)=O)N1CCC(C)C1=O (some centres undefined) | 1000 | – | – |
